This is a sample that favours compounds with a hit; in the whole collection about 2% have one here.
DENV2 CPE = inhibitors of DENV2 cytopathic effect | CPE inhibition, % at 9.99 µM | DENV2-infected cells, cytopathic effect rescue, plate reader | 350,000 tested, 1.7% active | AID 651640; in the data active means CPE inhibition above about 20%, passing the limit was not always enough; inconclusive means no clear call, values can overlap the other calls; tested in BHK-21 cells;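 further: 0% = median of neutral control wells and 100% = median of positive control wells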
CaV13 FRET inh = Disruptors of the CACNA1D IQ motif to Ca2+-dependent inactivation inhibitor domain association, primary screening, Förster resonance energy transfer in intact living …; AID 743397; 340,000 tested, 0.098% active; HEK cells, CFP/YFP FRET ICDI-IQ, plate reader, 10 min; percent FRET-ratio fall versus neutral wells; inhibition, % at 12.3 µM;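 active means mean replicate inhibition of at least 30% and at least 1% of replicates passing that level; inconclusive means only one of the two criteria is met; inactive means neither criterion is met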;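 further: 0% = median of the neutral control wells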
Casp6 inh = blocks human caspase-6 cleavage activity; P55212; AID 686996; purified caspase-6, Z-VEID-R110 cleavage fluorescence; 350,000 tested, 0.53% active; inhibition, % at 12.5 µM;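 active means mean inhibition across replicates at least about 35%, with every replicate also reaching that limit, limit read from the data; inconclusive means only one of the two criteria met; inactive means neither criterion met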;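 further: 0% = median of neutral control wells and 100% = no fluorescence left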
Target sequence (P55212 24-179 limits assumed): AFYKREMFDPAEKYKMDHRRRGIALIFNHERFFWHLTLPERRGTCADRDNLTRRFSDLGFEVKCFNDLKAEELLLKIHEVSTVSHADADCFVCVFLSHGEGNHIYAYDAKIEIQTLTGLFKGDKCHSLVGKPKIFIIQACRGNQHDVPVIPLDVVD
Target sequence (P55212 194-293 limits assumed): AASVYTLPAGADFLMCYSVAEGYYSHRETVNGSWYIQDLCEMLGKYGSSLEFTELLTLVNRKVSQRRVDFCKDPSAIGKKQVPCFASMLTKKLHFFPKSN
FN deposit inh = fibronectin deposition inhibition; AH1F fibroblasts, Alexa488-fibronectin deposition fluorescence, overnight; 350,000 tested, 0.086% active; inhibition, % at 12.6 µM;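 active means mean inhibition across replicates of 30% or more, regardless of how many single replicates reach that level; inconclusive means mean under 30% yet at least half of replicates reach 30%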;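 further: positive control wells lacked labelled fibronectin entirely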
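Test system: AH1F fibroblast monolayer depositing Alexa488-labelled fibronectin into matrix. Input: 10000 cells per well. Technique: fluorescence, ex 485 nm, em 525 nm. Buffer or medium: DMEM plus 2% serum, read in PBS. Timing: 1 h cell adhesion before compound, then overnight fibronectin incubation. Compound: single dose, pinned. Read-out basis: inhibition from reduced deposited-fibronectin fluorescence.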
Xi reactivation = X-chromosome reactivation activator | XiGFP mouse fibroblasts, % GFP-positive cells imaging, 3 d; cells co-treated with 5-aza-dC sensitizer; scaled so ellipticine positive control = 100% | activation, % at 7.58 µM | 360,000 tested, 0.055% active | AID 743238;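 active means mean normalized replicate activation at least 10% and every replicate at or above 10%; inconclusive means only one of the two criteria met; inactive means mean below 10% and not all replicates reach 10%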;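 further: 0% = median of on-plate neutral control wells and 100% = ellipticine 6 µM median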
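Material: SV40-immortalized XiGFP fibroblast cells, line 68-5-11 | Buffer or medium: DMEM containing 5-aza-dC | Dosing: One concentration, pinned | Times: 3 d treatment, 15 min room-temperature fixation | Controls: Ellipticine 6 µM positive control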
An asterisk follows results filed as active; u = inconclusive; x = not tested or not shown; + = active, no number; ! = not active in a repeat.

SMILES | DENV2 CPE | CaV13 FRET inh | Casp6 inh | FN deposit inh | Xi reactivation
CCCC(=O)N1CCC2(CC1)CN(S(=O)(=O)c1ccc(C)cc1)[C@@H](CO)c1[nH]c3cc(OC)ccc3c12 | -1 | x | x | x | 0
C=CCOC(=O)C1=C[C@@H](c2ccc(C(F)(F)F)cc2)[C@H](CCCO)[C@@H](OCC)O1 | 36*! | -9 | 13 | 5 | 0
C[C@@H](O)C#Cc1ccc([C@@H]2[C@H](CO)N3CCCCN(C(=O)c4ccncc4)C[C@@H]23)cc1 | 8 | x | 1 | x | 0
CCCC#Cc1ccc([C@@H]2[C@@H](CO)N3C(=O)CN(C(=O)Nc4ccccc4F)C[C@H]23)cc1 | 0 | x | 2 | x | 0
CO[C@H]1CN(C)C(=O)c2cc(NC(C)=O)ccc2OC[C@H](C)N(C(=O)C2CC2)C[C@@H]1C | -3 | x | -4 | -12 | 0
Cc1cc(=O)c2c(o1)C(=O)c1occc1C2=O | 0 | -7 | 92* | -4 | 0
CC1(NC(=O)c2cc(Cl)nc3ccccc23)CCS(=O)(=O)C1 (stereo not drawn) | 54* | -6 | 0 | 9 | 0
C[C@@H]1CN(C)C(=O)Cc2cc(NS(C)(=O)=O)ccc2O[C@@H]1CN(C)S(C)(=O)=O | x | x | x | -10 | 0
O=C(Nc1ccncc1)c1ccc2c(c1)S(=O)(=O)c1ccccc1C2=O | 53* | -5 | -3 | 12 | 1
OC(CNCc1ccccc1)c1ccccc1 (stereo not drawn) | 9 | 14 | 1 | 4 | 0
COc1ccccc1/C=C/C(=O)NNC(=O)c1cc(C)oc1C | 3 | -4 | 1 | -1 | 0
CNC[C@H]1Oc2ncc(-c3cccc(C(=O)N(C)C)c3)cc2C(=O)N([C@H](C)CO)C[C@H]1C | -2 | x | 2 | 7 | 0
C[C@@H]1CN([C@H](C)CO)C(=O)Cc2cc(NS(=O)(=O)c3ccccc3)ccc2O[C@@H]1CN(C)Cc1ccc(Cl)c(Cl)c1 | 8 | x | 0 | x | 0
COc1cccc(S(=O)(=O)N[C@H]2C=C[C@H](CC(=O)NCc3ccncc3)O[C@H]2CO)c1 | 28* | x | 1 | 5 | 0
O=C(O)Cc1ccc(NC(=O)c2ccc(NC(=O)C3CC3)cc2)cc1 | 82* | -3 | 3 | 2 | 0
COCC(=O)N1[C@@H](CO)[C@@H](c2ccc(-c3ccccc3OC)cc2)C12CN(C(C)=O)C2 | 3 | x | 1 | -9 | 0
COc1ccc(S(=O)(=O)N(C)C[C@@H]2Oc3ccc(NC(=O)Nc4ccc5c(c4)OCO5)cc3CC(=O)N([C@H](C)CO)C[C@H]2C)cc1 | -8 | x | 2 | x | 0
CC(C)c1ccc(/C=C2\Oc3c(ccc(O)c3CN3CCN(C)CC3)C2=O)cc1 | x | + | -1 | x | 0
Cc1noc(C)c1NC(=O)N(C)C[C@@H]1Oc2c(NC(=O)Nc3ccc(C(F)(F)F)cc3)cccc2C(=O)N([C@@H](C)CO)C[C@@H]1C | 32* | x | 1 | x | x
CCCNC(=O)C[C@@H]1CC[C@H]2[C@@H](COC[C@H](O)CN2C(=O)Nc2ccc3c(c2)OCO3)O1 | 1 | x | 0 | -6 | 0
CC(=O)N1CC2(C1)[C@H](c1ccc(-c3cccc(F)c3)cc1)[C@H](CO)N2CC1CCCC1 | 4 | x | 16 | x | 0
O=C(Cc1ccccn1)N1CC(=O)N2[C@H](CO)[C@@H](c3ccc(C#CC4CC4)cc3)[C@@H]2C1 | 7 | x | -2 | x | 0
CC(C)(C)c1cc(Cl)c(O)c(NC(=S)NC(=O)c2cccnc2)c1 | -3 | -2 | 1 | 30* | 1
O=C(COC(=O)c1ccc([N+](=O)[O-])o1)NC1CCS(=O)(=O)C1 (stereo not drawn) | 2 | 29 | 49* | 1 | 0
CC(=O)N[C@@H]1CC[C@H](CCNC(=O)C2CCCC2)O[C@H]1CO | 90* | x | 0 | x | -1
SMILES | DENV2 CPE | CaV13 FRET inh | Casp6 inh | FN deposit inh | Xi reactivation
CC(C)CC#Cc1ccc([C@H]2[C@@H](CO)N3C(=O)CN(C(=O)NC(C)C)C[C@H]23)cc1 | x | x | x | x | 0
COc1ccccc1S(=O)(=O)N[C@@H]1CC[C@H](CC(=O)NCc2cc(F)cc(F)c2)O[C@H]1CO | 2 | x | -1 | x | 0
C[C@H]1CN([C@@H](C)CO)C(=O)c2cccc(NC(=O)Nc3ccc(F)cc3)c2O[C@@H]1CN(C)C(=O)Nc1ccc(C(F)(F)F)cc1 | 57* | x | 2 | 9 | 0
COc1ccc(NC(=O)Nc2ccc3c(c2)C(=O)N([C@H](C)CO)C[C@H](C)[C@@H](CN(C)Cc2ccc(C(F)(F)F)cc2)O3)cc1 | 20* | x | 0 | x | -1
C[C@@H]1CCCCO[C@H](CN(C)Cc2ccncc2)[C@@H](C)CN([C@@H](C)CO)C(=O)c2cc(NC(=O)NC3CCCCC3)ccc2O1 | 75* | x | -5 | 0 | 0
CN1c2ccc(-c3ccccc3F)cc2[C@H]2[C@H](CCN2S(=O)(=O)c2ccccc2)[C@H]1CO | -5 | x | 1 | -9 | 0
COCCN(C(=O)COC(=O)/C=C/c1ccco1)c1c(N)n(Cc2ccccc2)c(=O)[nH]c1=O | -10 | -3 | 43* | -2 | 0
CCCNC(=O)C(Cc1ccc(I)cc1)NC(=O)c1ccc(C#N)cc1 (stereo not drawn) | 33* | -2 | 2 | -1 | -1
C[C@H]1CC=CC[C@H](c2ccc3c(c2)OCO3)NC(=O)[C@H](Cc2ccccc2)N(C)C(=O)c2ccccc2O1 (mixture of isomers) | x | x | x | 0 | 0
CN1CCN(C(=O)c2cc(Cl)cc(Cl)c2)CC1 | 13 | 8 | 65* | 9 | 0
COc1ccc(S(=O)(=O)Nc2ccc3c(c2)C(=O)N([C@H](C)CO)C[C@H](C)[C@H](CN(C)Cc2ccncc2)OCCCC[C@@H](C)O3)cc1 | 22* | x | -1 | x | 0
CCc1c(-c2cccc(Cl)c2)ncn1Cc1cccc(-c2ccccc2)c1 | 22* | -10 | 0 | 9 | 0
O=C1N[C@@H](Cc2ccccc2)COCc2cnnn2CC[C@H]1Cc1cccc(F)c1 | x | x | x | 1 | 0
COc1ccc(NC(=O)c2ccc3c(SCC(=O)O)c4c(nc3c2)CCCC4)cc1Cl | 11 | -20 | 19 | -1 | 0
CCCNC(=O)N1C[C@@H]2N[C@H](C1)C2c1ccc(-c2ccc(F)cc2)cc1 (stereo partly drawn) | u | x | 1 | -1 | 0
C/C=C/c1ccc([C@H]2[C@H](CO)N(C(=O)CC)[C@H]2CN(C)S(C)(=O)=O)cc1 | 15 | x | x | -12 | 0
CCN(c1ccc(NC(=O)COC(=O)c2ccc([N+](=O)[O-])o2)cc1)C(C)C | -10 | -5 | 9 | 4 | 0

Screens from PubChem BioAssay.
